The results in this text go back to ChEMBL document CHEMBL1134546, “Structure-based design, synthesis, and biological evaluation of conformationally restricted novel 2-alkylthio-6-[1-(2,6-difluorophenyl)alkyl]-3,4-dihydro-5-alkylpyrimidin-4(3H)-ones as non-nucleoside inhibitors of HIV-1 reverse transcriptase” (J Med Chem, 2001).

For assay [1], the system named is Human immunodeficiency virus 1. The assay can be described thus: Effective concentration against HIV-1 induced cytopathogenicity in MT-4 cells. Type of assay: functional, organism-based, MT4. The following applies: Human immunodeficiency virus 1, MT4. The procedure, abridged: (§1)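 MT-4 cells (1 × 10⁴/well) incubated with serial compound dilutions (200 mM DMSO stock diluted in medium), with or without HIV-1 IIIB (100 CCID₅₀/well), 4 days at 37 °C in RPMI 1640 with 10% FCS. Viable cells counted by MTT. CC₅₀ from mock-infected cells and EC₅₀ as 50% protection from virus-induced cytopathicity, run in parallel. Mean of at least two experiments.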

The subject of assay [2] is MT4. The assay can be described thus: Cytotoxicity against MT-4 cells. The class given is functional, Homo sapiens. As to conditions: Homo sapiens, MT4. The procedure, abridged:
as §1

The test system of assay [3] is MT4. The assay can be described thus: Anti-HIV-1 activity against WTIIIB HIV-1 strain in MT-4 cells. As to conditions: Homo sapiens. The class given is functional, cell-based.
The test system of assay [4] is MT4. Put plainly: Anti-HIV-1 activity against Y181C HIV-1 strain in MT-4 cells. Type of assay: functional, cell-based. As to conditions: Homo sapiens.
Assay [5] has as its target Human immunodeficiency virus type 1 reverse transcriptase (Human immunodeficiency virus 1, UniProt Q72547). Put plainly: Inhibitory activity against HIV-1 recombinant reverse transcriptase.
Assay [6] relates to MT4. The assay can be described thus: CC50/EC50 ratio of the compound. The class given is functional. The procedure, abridged: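 Selectivity index, calculated as CC₅₀/EC₅₀. Both values come from the parallel MTT readout in mock-infected and HIV-1 IIIB-infected MT-4 cells (4-day incubation at 37 °C).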
Assay [7] in a line: Y181C/WTIIIB ratio of the compound. Type of assay: functional. The procedure, abridged: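 Fold resistance, given as the EC₅₀ against Y181C mutant HIV-1 divided by the EC₅₀ against wild-type IIIB. Each EC₅₀ is the dose giving 50% protection of MT-4 cells from virus-induced cytopathicity, read by MTT.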
Assay [8] concerns Human immunodeficiency virus 1. Put plainly: Anti-HIV-1 activity determined as dose required to reduce p24 antigen levels. Type of assay: functional.

For the compound `CCC(C)Sc1nc(O)c(C)c(C(C)c2c(F)cccc2F)n1` (stereo not given), the values for the concentration for a half-maximal effect (EC50) in assay [1], in assay [3] and in assay [4] were 30 nM, 20 nM and 300 nM, respectively. Moreover, in assay [2], the cytotoxic concentration (CC50) (as a rule, the concentration that lowers cell viability or growth by half) was more than 200000 nM. In assay [5], the IC50 (usually the concentration that gives 50% inhibition) was 20 nM. In addition, in assay [6], the Selectivity index is on record as 6666. Moreover, in assay [7], the Fold resistance was found to be 15.

For `CSc1nc(O)c(C)c(C(C)c2c(F)cccc2F)n1` (stereo not given), the EC50 – broadly, the concentration that produces a half-maximal response – in assay [1] is 40 nM; in assay [3] it was 37 nM; in assay [4], more than 10000 nM. This compound yielded a 50% cytotoxic concentration (CC50) in assay [2] of more than 200000 nM. In addition, the IC50 in assay [5] turned out to be 20 nM. The Selectivity index in assay [6] is given as more than 5000. In assay [7], the Fold resistance was more than 270.

Take `O=C1Nc2ccc(Cl)cc2[C@@](C#CC2CC2)(C(F)(F)F)O1` [EFAVIRENZ]: the EC50 amounted to 4 nM in assay [3] and 25 nM in assay [4]. The Fold resistance in assay [7] amounted to 6.

Consider `Cc1c(Cc2c(F)cccc2F)nc(SC2CCCC2)[nH]c1=O`, for which, in assay [8], it took 40 nM to reach the 90% level (EC90), it took 0.075 µM to reach the 99% level (EC99) and the EC99.9 was 0.15 µM. In assay [1], the midpoint of the response, the EC50, lay at 80 nM. In assay [3], this compound showed an EC50 of 40 nM. Also, the EC50 in assay [4] amounted to 1200 nM. The Selectivity index in assay [6] was more than 2500. Further, the Fold resistance in assay [7] was 30.
